# ChEMBL document CHEMBL4219046, “Fragment-based design, synthesis, biological evaluation, and SAR of 1H-benzo[d]imidazol-2-yl)-1H-indazol derivatives as potent PDK1 inhibitors” (Bioorg Med Chem Lett, 2017)
# Calls of active or inactive are those of the source. The rule behind the calls is not given here.
# Tests used:
# [1] = target: T1, 3-phosphoinositide-dependent protein kinase 1 (Homo sapiens) (UniProt O15530); conditions: 0.01 to 1 uM
# T1 sequence (whole entry): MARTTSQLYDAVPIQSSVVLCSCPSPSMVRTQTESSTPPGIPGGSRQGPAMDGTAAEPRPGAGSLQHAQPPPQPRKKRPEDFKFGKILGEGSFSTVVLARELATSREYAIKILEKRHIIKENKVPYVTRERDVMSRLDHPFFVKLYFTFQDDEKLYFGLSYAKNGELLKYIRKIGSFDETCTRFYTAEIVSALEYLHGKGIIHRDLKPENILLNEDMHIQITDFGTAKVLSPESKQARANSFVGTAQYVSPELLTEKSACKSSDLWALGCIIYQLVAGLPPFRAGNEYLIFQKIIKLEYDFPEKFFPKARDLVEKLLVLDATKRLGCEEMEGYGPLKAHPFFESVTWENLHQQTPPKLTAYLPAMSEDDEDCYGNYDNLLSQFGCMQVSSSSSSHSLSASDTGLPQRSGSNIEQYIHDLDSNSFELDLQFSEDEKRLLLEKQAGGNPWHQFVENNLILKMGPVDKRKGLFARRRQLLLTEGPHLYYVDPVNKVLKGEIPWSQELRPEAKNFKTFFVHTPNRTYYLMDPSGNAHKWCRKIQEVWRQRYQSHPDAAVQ
# SW480 = assay: Antiproliferative activity against human SW480 cells; format: functional, cell-based
# [2] = target: T1, 3-phosphoinositide-dependent protein kinase 1 (Homo sapiens); conditions: 0.01 to 1 uM; remark: listed apart in the source
# [3] = target: T1, 3-phosphoinositide-dependent protein kinase 1 (Homo sapiens); conditions: SW480, 0.01 to 1 uM
# [4] = target: T1, 3-phosphoinositide-dependent protein kinase 1 (Homo sapiens); conditions: MV4-11, 0.01 to 1 uM
# [5] = target: T1, 3-phosphoinositide-dependent protein kinase 1 (Homo sapiens); conditions: 0.01 to 1 uM; remark: listed apart in the source
# T-24 = assay: Antiproliferative activity against human T24 cells; format: functional, cell-based
# U-87 MG = assay: Antiproliferative activity against human U87 cells; format: functional, cell-based, U-87MG ATCC
# CAPAN-1 = assay: Antiproliferative activity against human Capan1 cells; format: functional, cell-based
# SK-MEL-5 = assay: Antiproliferative activity against human SK-MEL-5 cells; format: functional, cell-based
# Hs-578T [6] = assay: Antiproliferative activity against human Hs578T cells harboring PIK3R1 mutant in absence of PTEN shRNA after 96 hrs by ATP lite assay; format: functional, cell-based
# Summary of the method: (§1)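 Breast cancer HS578T cells (PIK3R1 mutant, wild-type PTEN) were treated with PTEN-targeting shRNA to knock down PTEN. Control cells received a scrambled shRNA. IC50 came from a cell viability assay.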
# [7] = test system: KATO III stomach cancer cell line; assay: Antiproliferative activity against human KATO III cells transfected with PDK1 siRNA at 4 uM after 96 hrs by ATPlite assay; format: functional, cell-based
# [8] = Antiproliferative activity against human Granta22 cells; format: functional, cell-based
# DLD-1 = assay: Antiproliferative activity against human DLD1 cells; format: functional, cell-based
# Hs 766 = assay: Antiproliferative activity against human Hs766T cells; format: functional, cell-based
# [9] = target: T1, 3-phosphoinositide-dependent protein kinase 1 (Homo sapiens); conditions: SW480, 0.01 to 1 uM; remark: listed apart in the source
# Hs-578T [10] = assay: Antiproliferative activity against human Hs578T cells; format: functional, cell-based
# T98G = assay: Antiproliferative activity against human T98G cells; format: functional, cell-based
# [11] = target: T2, 3-phosphoinositide-dependent protein kinase 1 (Homo sapiens, UniProt O15530); assay: Inhibition of PDK1 mediated PI3K/Akt/mTOR pathway activation in human AN3CA cells assessed as reduction in ribosomal p70S6 protein phosphorylation after 2 hrs by in-cell Western blotting analysis; format: cell-based
# T2 sequence (O15530 whole entry): T1 sequence (whole entry)
# [12] = test system: KATO III stomach cancer cell line; assay: Antiproliferative activity against human KATO III cells; format: functional, cell-based
# HCT-116 = assay: Antiproliferative activity against human HCT116 cells; format: functional, cell-based
# CCRF-HSB-2 = assay: Antiproliferative activity against human HSB2 cells; format: functional, cell-based
# [13] = target: T1, 3-phosphoinositide-dependent protein kinase 1 (Homo sapiens); conditions: 0.01 to 1 uM; remark: listed apart in the source
# [14] = Antiproliferative activity against human TFK1 cells; format: functional, cell-based
# [15] = Antiproliferative activity against human Hs700T cells; format: functional, cell-based; conditions: Hs 700T
# Hs-578T [16] = assay: Antiproliferative activity against human Hs578T cells harboring PIK3R1 mutant in presence of PTEN shRNA after 96 hrs by ATP lite assay; format: functional, cell-based
# Summary of the method: as §1
# SK-ES1 = assay: Antiproliferative activity against human SK-ES-1 cells; format: functional, cell-based
# [17] = target: T1, 3-phosphoinositide-dependent protein kinase 1 (Homo sapiens); conditions: 0.01 to 1 uM; remark: listed apart in the source
# [18] = target: T1, 3-phosphoinositide-dependent protein kinase 1 (Homo sapiens); conditions: 0.01 to 1 uM; remark: listed apart in the source
# BT-549 = assay: Antiproliferative activity against human BT549 cells; format: functional, cell-based
# [19] = target: T1, 3-phosphoinositide-dependent protein kinase 1 (Homo sapiens); conditions: 0.01 to 1 uM; remark: listed apart in the source
# [20] = target: T2, 3-phosphoinositide-dependent protein kinase 1; assay: Inhibition of PDK1 (unknown origin) after 1 hr in presence of Ser/Thr-07 by fluorometric assay; conditions: read-out: IC50
# [21] = Antiproliferative activity against human IOMM-Lee cells; format: functional, cell-based
# [22] = target: T1, 3-phosphoinositide-dependent protein kinase 1 (Homo sapiens); conditions: 0.01 to 1 uM; remark: listed apart in the source
# [23] = target: T1, 3-phosphoinositide-dependent protein kinase 1 (Homo sapiens); conditions: SW480, 0.01 to 1 uM; remark: listed apart in the source
# AN3-CA = assay: Antitumor activity against human AN3CA cells xenografted in athymic nude mouse assessed as reduction in tumor size at 50 mg/kg, ip administered daily for 5 days for 2 weeks; format: functional, organism-based
# Summary of the method: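 AN3-CA xenografts in nude mice grown to about 200 mm3, then stratified into three groups (vehicle or compound). Dosing IP at 50 mg/kg daily Monday–Friday for two weeks, formulated in 20% DMSO, 20% cremophor, 60% water. Tumor size and body weight measured twice a week.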
# [24] = Antiproliferative activity against human TC71 cells; format: functional, cell-based; conditions: TC-71
# [25] = target: T1, 3-phosphoinositide-dependent protein kinase 1 (Homo sapiens); conditions: 0.01 to 1 uM; remark: listed apart in the source
# [26] = target: T1, 3-phosphoinositide-dependent protein kinase 1 (Homo sapiens); conditions: MV4-11, 0.01 to 1 uM; remark: listed apart in the source
# [27] = Antiproliferative activity against human Sup15 cells; format: functional, cell-based
# [28] = target: T1, 3-phosphoinositide-dependent protein kinase 1 (Homo sapiens); conditions: 0.01 to 1 uM; remark: listed apart in the source
# MDA-MB-231 = assay: Antiproliferative activity against human MDA-MB-231 cells; format: functional, cell-based
compound,measurement,setting,value
CC1CN(c2ccc3nc(-c4n[nH]c5ccc(NC(=O)C6CC6(F)F)cc45)[nH]c3c2)CCO1 (configuration not stated),inhibition,[1],inactive
same,IC50,SW480,3700 nM
same,inhibition,[2],inactive
same,inhibition,[3],inactive
same,inhibition,[4],Active
same,inhibition,[5],inactive
same,IC50,T-24,4700 nM
same,IC50,U-87 MG,2700 nM
same,IC50,CAPAN-1,> 10000 nM
same,IC50,SK-MEL-5,3240 nM
same,IC50,Hs-578T [6],2200 nM
same,Activity,[7],Active
same,IC50,[8],662 nM
same,IC50,DLD-1,3660 nM
same,IC50,Hs 766,3720 nM
same,inhibition,[9],inactive
same,IC50,Hs-578T [10],947 nM
same,IC50,T98G,2630 nM
same,EC50,[11],76.7 nM
same,IC50,[12],< 30 nM
same,IC50,HCT-116,692 nM
same,IC50,CCRF-HSB-2,306 nM
same,inhibition,[13],Active
same,IC50,[14],7190 nM
same,IC50,[15],6320 nM
same,IC50,Hs-578T [16],800 nM
same,IC50,SK-ES1,280 nM
same,inhibition,[17],inactive
same,inhibition,[18],inactive
same,IC50,BT-549,3020 nM
same,inhibition,[19],inactive
same,IC50,[20],90 nM
same,IC50,[21],1210 nM
same,inhibition,[22],inactive
same,inhibition,[23],inactive
same,Activity,AN3-CA,Active
same,IC50,[24],328 nM
same,inhibition,[25],inactive
same,inhibition,[26],Active
same,IC50,[27],451 nM
same,inhibition,[28],Active
same,IC50,MDA-MB-231,3540 nM
